Measured values published in ChEMBL document CHEMBL1772967 (J Med Chem, 2011).
Activity calls are given as the source filed them. The calls are words filed in the database; no cut-off is given here.

Key:
[1] = Binding affinity to human alpha-1-acid glycoprotein at 500 uM at 37 degC by surface plasmon resonance assay; type: ADME
Method in brief: (§1)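 Compounds were diluted from 10 mM DMSO stocks into 50 mM Hepes pH 7.2, 150 mM NaCl, 0.005% Tween-20, 5% DMSO, in cross-serial dilutions. Responses at the end of association were double-referenced, solvent-corrected and fit to single- or two-site equilibrium models for KD.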

[2] = Binding affinity to rat alpha-1-acid glycoprotein at 500 uM at 37 degC by surface plasmon resonance assay; type: ADME; method in brief: as §1
[3] = Binding affinity to human alpha-1-acid glycoprotein at 500 uM at 20 degC by surface plasmon resonance assay; type: ADME; method in brief: as §1
[4] = Binding affinity to rat alpha-1-acid glycoprotein at 500 uM at 20 degC by surface plasmon resonance assay; type: ADME; method in brief: as §1
[5] = Binding affinity to 10 uM of human alpha-1-acid glycoprotein in at 5 uM after 6 hrs by equilibrium dialysis method; type: ADME; details: isolated protein
Method in brief: (§2)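 [14C]-labelled plus unlabelled drug added to human AAG at 0.5, 1 or 5 mg/mL to give 5, 25 or 75 μM drug. Dialysed against 0.133 M isotonic phosphate buffer, 6 h, 37 °C, 5% CO2. Scintillation counting of both sides gives % free (buffer/protein side ×100) and % bound. High-affinity KD from a two-site fit of bound vs free, Bmax1 fixed at the AAG concentration.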

[6] = Binding affinity human alpha-1-acid glycoprotein in after 6 hrs by equilibrium dialysis method; type: ADME; method in brief: as §2
[7] = target: Sonic hedgehog protein (Homo sapiens) (UniProt Q15465); assay: Inhibition of human SHH pathway in mouse S12 cells assessed as GLI-mediated transcriptional activity after 48 hrs by luciferase reporter gene assay in presence of 1 mg/mL human alpha-1-acid glycoprotein; type: cell-based
Method in brief: (§3)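 Mouse C3H10T1/2-derived S12 cells carrying a stably integrated GLI-luciferase reporter. Grown in high-glucose DMEM with 10% FBS, replated, then switched to 0.5% FBS to induce cilia. Shh, human AAG (0, 0.5, 1 or 5 mg/mL) and compound added. Luciferase (Dual-Glo) read after 48 h. Mean of four experiments ±SD.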

[8] = target: Sonic hedgehog protein (Homo sapiens) (UniProt Q15465); assay: Inhibition of human SHH pathway in mouse S12 cells assessed as GLI-mediated transcriptional activity at 3 uM after 48 hrs by luciferase reporter gene assay in presence of 5 mg/mL human alpha-1-acid glycoprotein; type: cell-based; method in brief: as §3
[9] = Binding affinity to human alpha-1-acid glycoprotein at 37 degC by surface plasmon resonance assay; type: ADME
Method in brief: (§4)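 Cross-serial dilutions, top 250 μM. Reference-subtracted, solvent-corrected, double-referenced responses at the end of association plotted against concentration and fitted to single- or two-site equilibrium models.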

[10] = Binding affinity to rat alpha-1-acid glycoprotein at 250 uM at 37 degC by surface plasmon resonance assay; type: ADME; method in brief: as §4
[11] = target: T1, Albumin (Rattus norvegicus, UniProt P02770); assay: Binding affinity to rat serum albumin at 37 degC by surface plasmon resonance assay
[12] = Binding affinity to low-affinity site of human alpha-1-acid glycoprotein at 20 degC by surface plasmon resonance assay; type: ADME; method in brief: as §4
[13] = target: T1, Albumin; assay: Binding affinity to high-affinity binding site of rat serum albumin at 20 degC by surface plasmon resonance assay
[14] = target: T1, Albumin; assay: Binding affinity to low-affinity binding site of rat serum albumin at 20 degC by surface plasmon resonance assay
[15] = Binding affinity to human alpha-1-acid glycoprotein at 20 degC by isothermal titration calorimetry analysis; type: ADME
Method in brief: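 ITC at 20 °C. Human (300 μM) or rat (100 μM) AAG dialysed overnight at 4 °C into 50 mM HEPES pH 7.2, 150 mM NaCl, 0.005% Tween-20, 5% DMSO. Heats corrected with buffer controls and fitted to a one-site model.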

[16] = Binding affinity to high-affinity site of human alpha-1-acid glycoprotein at 20 degC by surface plasmon resonance assay; type: ADME; method in brief: as §4
[17] = Binding affinity to […] uM of human alpha-1-acid glycoprotein in at 5 uM after 6 hrs by equilibrium dialysis method; type: ADME; details: isolated protein
[18] = Binding affinity to 100 uM of human alpha-1-acid glycoprotein in at 5 uM after 6 hrs by equilibrium dialysis method; type: ADME; details: isolated protein; method in brief: as §2
[19] = Binding affinity to 10 uM of human alpha-1-acid glycoprotein in at 25 uM after 6 hrs by equilibrium dialysis method; type: ADME; details: isolated protein; method in brief: as §2
[20] = Binding affinity to […] uM of human alpha-1-acid glycoprotein in at 25 uM after 6 hrs by equilibrium dialysis method; type: ADME; details: isolated protein
[21] = Binding affinity to 100 uM of human alpha-1-acid glycoprotein in at 25 uM after 6 hrs by equilibrium dialysis method; type: ADME; details: isolated protein; method in brief: as §2
[22] = Binding affinity to 10 uM of human alpha-1-acid glycoprotein in at 75 uM after 6 hrs by equilibrium dialysis method; type: ADME; details: isolated protein; method in brief: as §2
[23] = Binding affinity to […] uM of human alpha-1-acid glycoprotein in at 75 uM after 6 hrs by equilibrium dialysis method; type: ADME; details: isolated protein
[24] = Binding affinity to 100 uM of human alpha-1-acid glycoprotein in at 75 uM after 6 hrs by equilibrium dialysis method; type: ADME; details: isolated protein; method in brief: as §2
[25] = target: T2, Albumin (Homo sapiens, UniProt P02768); assay: Binding affinity to human serum albumin at 500 uM at 37 degC by surface plasmon resonance assay; type: ADME; details: isolated protein
[26] = target: T1, Albumin; assay: Binding affinity to rat serum albumin at 500 uM at 37 degC by surface plasmon resonance assay; type: ADME; details: isolated protein
[27] = Binding affinity to high-affinity binding site of rat alpha-1-acid glycoprotein at 20 degC by surface plasmon resonance assay; type: ADME; method in brief: as §4
[28] = Binding affinity to low-affinity binding site of rat alpha-1-acid glycoprotein at 20 degC by surface plasmon resonance assay; type: ADME; method in brief: as §4
[29] = target: T2, Albumin; assay: Binding affinity to human serum albumin at 500 uM at 20 degC by surface plasmon resonance assay; type: ADME; details: isolated protein
[30] = target: T1, Albumin; assay: Binding affinity to rat serum albumin at 500 uM at 20 degC by surface plasmon resonance assay; type: ADME; details: isolated protein
[31] = Binding affinity to human alpha-1-acid glycoprotein at 25 degC; type: ADME

T1 sequence (P02770 whole entry): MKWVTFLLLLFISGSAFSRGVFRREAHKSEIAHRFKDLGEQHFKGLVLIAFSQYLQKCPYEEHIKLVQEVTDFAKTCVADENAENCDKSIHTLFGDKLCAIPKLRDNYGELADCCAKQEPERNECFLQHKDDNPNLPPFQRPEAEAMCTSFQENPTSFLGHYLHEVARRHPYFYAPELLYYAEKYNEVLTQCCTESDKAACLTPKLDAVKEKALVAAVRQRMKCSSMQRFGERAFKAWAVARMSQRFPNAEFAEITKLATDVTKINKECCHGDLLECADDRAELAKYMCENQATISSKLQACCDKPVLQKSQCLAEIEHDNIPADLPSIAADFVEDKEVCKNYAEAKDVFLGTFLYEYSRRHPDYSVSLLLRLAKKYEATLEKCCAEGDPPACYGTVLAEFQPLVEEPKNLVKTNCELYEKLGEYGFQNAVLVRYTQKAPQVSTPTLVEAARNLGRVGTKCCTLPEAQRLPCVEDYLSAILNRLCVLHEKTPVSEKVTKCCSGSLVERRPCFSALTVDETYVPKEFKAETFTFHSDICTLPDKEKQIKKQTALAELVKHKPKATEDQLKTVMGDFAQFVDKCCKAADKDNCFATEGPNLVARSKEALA
T2 sequence (P02768 whole entry): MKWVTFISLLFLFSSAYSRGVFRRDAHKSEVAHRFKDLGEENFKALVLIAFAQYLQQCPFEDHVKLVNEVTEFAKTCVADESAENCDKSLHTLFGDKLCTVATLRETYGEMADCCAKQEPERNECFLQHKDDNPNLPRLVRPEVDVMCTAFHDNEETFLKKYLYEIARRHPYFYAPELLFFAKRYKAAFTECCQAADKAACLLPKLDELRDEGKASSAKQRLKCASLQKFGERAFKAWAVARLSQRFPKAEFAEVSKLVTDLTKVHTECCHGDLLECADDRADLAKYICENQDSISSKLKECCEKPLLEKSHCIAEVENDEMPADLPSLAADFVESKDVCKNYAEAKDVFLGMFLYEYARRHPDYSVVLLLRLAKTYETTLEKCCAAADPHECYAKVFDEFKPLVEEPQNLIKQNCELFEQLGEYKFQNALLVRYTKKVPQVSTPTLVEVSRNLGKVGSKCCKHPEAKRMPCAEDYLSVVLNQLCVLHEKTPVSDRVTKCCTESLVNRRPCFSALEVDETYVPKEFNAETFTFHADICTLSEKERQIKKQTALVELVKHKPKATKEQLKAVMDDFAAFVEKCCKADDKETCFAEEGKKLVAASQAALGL
Sequence of Sonic hedgehog protein (Homo sapiens) (Q15465 24-197 limits assumed): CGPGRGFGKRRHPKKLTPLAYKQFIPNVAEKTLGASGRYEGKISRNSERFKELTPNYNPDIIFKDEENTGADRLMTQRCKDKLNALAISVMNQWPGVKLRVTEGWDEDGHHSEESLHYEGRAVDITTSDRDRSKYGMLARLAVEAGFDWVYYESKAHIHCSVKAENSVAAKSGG

## CC(=O)CC(c1ccccc1)c1c(O)c2ccccc2oc1=O (centres undefined) [WARFARIN]
[1]
  Activity: Not Active
[2]
  Activity: Not Active
[3]
  Activity: Not Active
[4]
  Activity: Not Active

## CS(=O)(=O)c1ccc(C(=O)Nc2ccc(Cl)c(-c3ccccn3)c2)c(Cl)c1 [VISMODEGIB]
[5]
  Activity: 96.5%
[6]
  Kd: 1.5 µM
[7]
  inhibition: Active
[8]
  inhibition: inactive
[9]
  Kd: 13 µM
[10]
  Activity: Not Active
[11]
  Kd: 140 µM
[12]
  Kd: 139 µM
[13]
  Kd: 171 µM
[14]
  Kd: 5.8 µM
[15]
  Kd: 1.1 µM
[16]
  Kd: 3.7 µM
[17]
  Activity: 98.3%
[18]
  Activity: 98.8%
[19]
  Activity: 70.4%
[20]
  Activity: 88.9%
[21]
  Activity: 98.7%
[22]
  Activity: 41.1%
[23]
  Activity: 60%
[24]
  Activity: 98.3%

## C=CC1=C(C)/C(=C/C2=NC(=C\c3[nH]c(/C=C4\NC(=O)C(C)=C4C=C)c(C)c3CCC(=O)O)/C(CCC(=O)O)=C2C)NC1=O [BILIVERDIN]
[25]
  Activity: Not Active
[26]
  Activity: Not Active
[12]
  Kd: 219 µM
[27]
  Kd: 71 µM
[28]
  Kd: 1700 µM
[29]
  Activity: Not Active
[30]
  Activity: Not Active
[31]
  Kd: 8.3 µM
[15]
  Kd: 7 µM
[16]
  Kd: 15.3 µM
